FXIIa inh 1536: blocks human coagulation factor XIIa protease activity; P00748; purified FXIIa, Boc-QGR-AMC fluorogenic substrate, 2 h; inhibition, % at 5 µM; 220,000 tested, 0.3% active; in the data active means inhibition above about 40%
FXIa inh 1536: blocks human coagulation factor XIa protease activity; AID 798; P03951; 220,000 tested, 0.14% active; inhibition, % at 5 µM; purified FXIa, Boc-Glu-Ala-Arg-AMC fluorogenic substrate;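 active means inhibition of at least 40%; inactive means inhibition below 40%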;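 further: fluorescence of freed AMC excited at 355 nm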
Target sequence (P03951 19-387 limits assumed): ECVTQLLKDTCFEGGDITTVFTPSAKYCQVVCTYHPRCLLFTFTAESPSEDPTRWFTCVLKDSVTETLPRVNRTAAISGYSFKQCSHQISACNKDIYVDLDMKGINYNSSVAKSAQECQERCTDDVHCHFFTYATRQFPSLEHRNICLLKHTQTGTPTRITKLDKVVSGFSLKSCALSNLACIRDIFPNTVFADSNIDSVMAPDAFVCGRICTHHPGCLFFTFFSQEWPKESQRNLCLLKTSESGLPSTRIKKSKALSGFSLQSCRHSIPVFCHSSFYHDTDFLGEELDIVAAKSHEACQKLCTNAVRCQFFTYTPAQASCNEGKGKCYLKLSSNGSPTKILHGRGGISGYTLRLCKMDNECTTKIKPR
Target sequence (P03951 388-625 limits assumed): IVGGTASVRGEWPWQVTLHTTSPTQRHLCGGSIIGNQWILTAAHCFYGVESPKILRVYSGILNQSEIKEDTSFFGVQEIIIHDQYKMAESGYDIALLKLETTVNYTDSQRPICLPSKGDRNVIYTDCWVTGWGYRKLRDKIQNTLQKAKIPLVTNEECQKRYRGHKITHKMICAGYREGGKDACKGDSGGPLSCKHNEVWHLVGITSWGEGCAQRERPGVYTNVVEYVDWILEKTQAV
EP2 mod: modulates human prostaglandin E2 receptor EP2 signaling | P43116 | EP2-expressing cells, cAMP HTRF FRET, PGE2 co-stimulation | induction, % at 25 µM | 260,000 tested, 0.83% active;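 active means compounds whose cAMP rise, as percent of the full-agonist control response, exceeds 60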;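 further: rat C6 glioma line stably carrying human EP2 under a CMV promoter; the protocol text gives 20 µM as final concentration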
PGE2 EP2 inh: blocks the human prostaglandin E2 receptor EP2; P43116; C6 glioma cells expressing human EP2, cAMP TR-FRET; cells stimulated with saturating PGE2; inhibition, % at 25 µM; 260,000 tested, 0.52% active; AID 1422;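 active means percent inhibition above 40 after rounding to a whole number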;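 further: rat C6 glioma host cells with rolipram phosphodiesterase inhibitor present; the protocol text gives 20 µM as final concentration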
thrombin 1536: inhibitors of human thrombin | AID 1046 | inhibition, % at 5 µM | alpha-thrombin, Boc-VPR-AMC fluorogenic substrate cleavage | 220,000 tested, 0.26% active;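 active means inhibition at or above 40%; inactive means inhibition below 40%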
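Test system: human alpha-thrombin protein / Dosing: one concentration per compound, 5 µM, with 0.2% DMSO / Medium: pH 7.5 Tris-saline with Tween 20 / Benchmarks: no-compound enzyme wells and no-enzyme blanks / Read-out basis: percent inhibition of thrombin substrate cleavage / Timing: reaction at room temperature / Measured by: fluorescence, ex 355 nm, em 460 nm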
hK5 inh: kallikrein 5 (human) inhibition; Q9Y337; inhibition, % at 5 µM; recombinant hK5, fluorogenic AMC substrate cleavage; 210,000 tested, 0.59% active;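 active means inhibition of 40% or more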
EP2 confirm: human EP2 receptor cAMP induction, negative in counter-screens; shares compounds with EP2 mod; 1,300 tested, 47% active; calls only at 20 µM (by protocol); C6 glioma EP2 cells, cAMP HTRF induction; plus low (about EC15) PGE2 agonist;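 active means cAMP induction above 50% in the main assay while under 30% in all four parallel counter assays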;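 further: rat C6 glioma cells stably expressing human EP2 receptor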
Of the large screens only hits and unclear results are named; the others gave an inactive call (follow-up assays come after a bar, where shown); ! = not confirmed by another sample. Only some compounds are listed: those with a hit (about 2.1% of all), similar ones and a draw of the others.

O=C1N2c3ccccc3CCc3cccc(c32)C1(O)C(F)(F)F (stereo unspecified)	EP2 mod 79 | EP2 confirm inactive
O=C1CC2(CCN(C(=O)C3CCCC3)CC2)Oc2ccc(F)cc21	none (no result: FXIIa inh 1536, FXIa inh 1536, PGE2 EP2 inh, thrombin 1536, hK5 inh)
CCOP(=O)(OCC)C(Nc1cccc(C(F)(F)F)c1)c1ccc(C)cc1 (stereo unspecified)	none
Cc1cc(O)c(C=O)c2c1C(=O)Oc1c(C)c(O)c3c(c1O2)C(O)OC3=O (stereo unspecified)	none (no result: FXIIa inh 1536, FXIa inh 1536, thrombin 1536, hK5 inh) | EP2 confirm inactive
O=C(c1ccc(Cl)cc1)c1oc2ccccc2c1CS(=O)c1ccccc1 (stereo unspecified)	EP2 mod 71 | EP2 confirm active
O=C(O)c1ccc(CNCc2cccc(Cl)c2Cl)cc1	EP2 mod 68.2 | EP2 confirm inactive
COc1cc(O)c2c(=O)cc(C)oc2c1CC=C(C)C	EP2 mod 91.8 (no result: FXIIa inh 1536, FXIa inh 1536, thrombin 1536, hK5 inh) | EP2 confirm active
O=S1(=O)N=C(N/N=C/C=C/c2ccccc2)c2ccccc21	none
c1cncc(-c2nc(N3CCOCC3)c3c4c(sc3n2)CCC4)c1	none | EP2 confirm inactive
COC(=O)[C@H]1CCc2ccccc2N1C(=O)c1ccc(F)cc1	none (no result: FXIIa inh 1536, FXIa inh 1536, PGE2 EP2 inh, thrombin 1536, hK5 inh)
Nc1ccc(SC(F)(F)F)cc1C(=O)c1ccccc1	EP2 mod 69 (no result: PGE2 EP2 inh) | EP2 confirm inactive
COc1cccc(-n2nnnc2SCC(=O)N2c3ccccc3CCc3ccccc32)c1	none (no result: FXIIa inh 1536, FXIa inh 1536, thrombin 1536, hK5 inh)
CCN(CC)CCn1c2ccc(F)cc2c2nc(C)sc21	none
O=C(NCC1CCCO1)c1c[nH]c2ccccc2c1=O (stereo unspecified)	none (no result: FXIIa inh 1536, FXIa inh 1536, thrombin 1536, hK5 inh)
c1ccc(CCc2cccnc2)nc1	EP2 mod 74 (no result: FXIIa inh 1536, FXIa inh 1536, thrombin 1536, hK5 inh) | EP2 confirm inactive
Cc1nn(C)c(C)c1CNC(=O)c1cnn2c(C(F)F)cc(-c3ccccc3)nc12	none (no result: FXIIa inh 1536, FXIa inh 1536, thrombin 1536, hK5 inh)
Cc1ccc(C)c(NC(=S)N(CCCO)Cc2cc3ccc(C)c(C)c3[nH]c2=O)c1	none (no result: FXIIa inh 1536, FXIa inh 1536, thrombin 1536, hK5 inh)
CCCCCCC/C=C\CCCCCCCCC(=O)O	EP2 mod 94 (no result: FXIIa inh 1536, FXIa inh 1536, thrombin 1536, hK5 inh) | EP2 confirm active
Fc1ccccc1Nc1nc(N2CCOCC2)nc(N2CCOCC2)n1	none (no result: FXIIa inh 1536, FXIa inh 1536, thrombin 1536, hK5 inh)
Cc1ccc(N=N/C(=C\O)C(=O)c2ccc(Cl)cc2)cc1	EP2 mod 88.8 | EP2 confirm active
CC[N+](C)(C)Cc1ccco1	none (no result: FXIIa inh 1536, FXIa inh 1536, thrombin 1536, hK5 inh)
Cc1ccccc1S(=O)(=O)c1c(C)cc(C)n(CC(C)C)c1=O	EP2 mod 69.6 | EP2 confirm active
Cc1c(NS(=O)(=O)c2ccc(Cl)c(C(=O)OC(C)C(=O)NCc3ccco3)c2)c(=O)n(-c2ccccc2)n1C (stereo unspecified)	none (no result: thrombin 1536)
Cc1cc2ccccc2nc1SCC(=O)NC1CCCC1	EP2 mod 77 | EP2 confirm inactive
COC1CCC(C(=O)N2CCC(O)(c3ccccn3)CC2)CC1 (stereo unspecified)	none (no result: FXIIa inh 1536, FXIa inh 1536, thrombin 1536, hK5 inh)
CCCc1cc(=O)[nH]c(SCC(=O)Nc2ccccc2OC)n1	none (no result: FXIIa inh 1536, FXIa inh 1536, thrombin 1536, hK5 inh)
CCCCOc1c(Br)cc(/C=N/O)cc1OCC	EP2 mod 66 (no result: PGE2 EP2 inh) | EP2 confirm inactive
CCCn1nnnc1SCC(=O)Nc1ccc(CC)cc1	none (no result: FXIIa inh 1536, FXIa inh 1536, thrombin 1536, hK5 inh)
c1ccc(CN2CCN(Cc3cccnc3)CC2)nc1	none (no result: FXIIa inh 1536, FXIa inh 1536, thrombin 1536, hK5 inh)
Cc1cc2ccccn2c1C(=O)c1ccncc1	none
CCCOc1ccc(/C=C/c2nc(O)c([N+](=O)[O-])c(=O)[nH]2)cc1OCC	none (no result: FXIIa inh 1536, FXIa inh 1536, thrombin 1536, hK5 inh)
C/C(=N\NS(=O)(=O)c1ccc(Cl)c([N+](=O)[O-])c1)c1cc2ccccc2o1	none
O=C(/C=C/Nc1ccccc1Oc1ccccc1)c1ccco1	EP2 mod 65 | EP2 confirm inactive
COc1ccc(-c2c3c([nH]c(=S)c2C#N)CCC3)cc1	EP2 mod 77 | EP2 confirm inactive
O=C1ON=C(c2ccccc2)/C1=C/c1ccco1	PGE2 EP2 inh 96 (no result: FXIIa inh 1536)
S=c1[nH]nc(-c2ccco2)n1/N=C/c1ccc(Cl)cc1Cl	EP2 mod 78 | EP2 confirm active
Cc1n[nH]c(C)c1NC(=O)CN1CCCCCC1	none (no result: FXIIa inh 1536, FXIa inh 1536, thrombin 1536, hK5 inh)
CCOc1ncccc1-c1noc(CN2CCOCC2)n1	none (no result: FXIIa inh 1536, FXIa inh 1536, thrombin 1536, hK5 inh)
COc1ccc(CNc2c(-c3cc4cc(C)ccc4[nH]c3=O)nc3ccccn23)cc1	none (no result: FXIIa inh 1536, FXIa inh 1536, thrombin 1536, hK5 inh)
NC(=O)c1nc(-c2ccccc2)nc2c1[nH]c(=O)n2CC1CCCO1 (stereo unspecified)	none (no result: FXIIa inh 1536, FXIa inh 1536, thrombin 1536, hK5 inh)
O=C(N/N=C/c1ccc[nH]1)c1ccccc1OCc1ccccc1Cl	EP2 mod 66 | EP2 confirm active
c1cncc(-c2nc(NCCCN3CCOCC3)c3c4c(sc3n2)CCC4)c1	none
CCOc1ccc(NC(=S)N(CCO)Cc2cc3c(C)ccc(C)c3[nH]c2=O)cc1	none (no result: FXIIa inh 1536, FXIa inh 1536, thrombin 1536, hK5 inh)
NS(=O)(=O)c1ccc(N=Nc2ccc(O)c(C(=O)O)c2)cc1	none (no result: FXIIa inh 1536, FXIa inh 1536, thrombin 1536, hK5 inh)
Nc1ccn([C@H]2O[C@H](CO)[C@@H]3[O][Sn]([c]4ccccc4)([c]4ccccc4)[O][C@@H]32)c(=O)n1	PGE2 EP2 inh 42 (no result: FXIIa inh 1536, FXIa inh 1536, thrombin 1536, hK5 inh)
CCOc1ccc(OCC)c(NC(=O)CN2CCN(c3cccc(C)c3)C(C)C2)c1 (stereo unspecified)	none (no result: PGE2 EP2 inh)
O=S1(=O)N=C(N(CCO)/N=C/C=C/c2ccccc2)c2ccccc21	EP2 mod 72 | EP2 confirm active
CCOc1ccc(OCC)c(NC(=O)CN2CCN(c3cc(C)ccc3C)CC2)c1	EP2 mod 78 | EP2 confirm active
CCOC(=O)N1CCc2c(sc(NC(=O)c3ccc(Cl)s3)c2C(N)=O)C1	none
COc1cc(/C=C/c2ccc3cccc([N+](=O)[O-])c3n2)ccc1OCC(=O)O	EP2 mod 73.3 | EP2 confirm active
CCOC(=O)c1c(NC(=O)c2cccs2)sc2c1CCN(C(=O)OCC)C2	none | EP2 confirm active
C=CCNC(=O)c1c(NC(=O)c2ccc(OC)cc2)sc2c1CCCC2	none (no result: FXIIa inh 1536, FXIa inh 1536, thrombin 1536, hK5 inh)
CCOC(=O)c1c(NC(=O)c2ccco2)sc2c1CCCCC2	EP2 mod 79 | EP2 confirm active
Cc1ccc(S(=O)(=O)n2c3ccc(F)cc3c3nc(C)sc32)cc1	EP2 mod 94.9 | EP2 confirm active
Cc1cc2ccccc2nc1SCC(=O)NC1CCCCC1	EP2 mod 70 | EP2 confirm inactive
CC(C)[C@H]1CN(Cc2ccccc2F)CCN1C(=O)c1ccccn1	none (no result: FXIIa inh 1536, FXIa inh 1536, PGE2 EP2 inh, thrombin 1536, hK5 inh)
CC1=C(/C=C/C(C)=C/C=C/C(C)=C/C(=O)O)C(C)(C)CCC1	EP2 mod 62! | EP2 confirm active
O=C(NCc1ccccc1Cl)C1CCN(C(=O)c2cccs2)CC1	none (no result: FXIIa inh 1536, FXIa inh 1536, thrombin 1536, hK5 inh)
COc1ccccc1CN(C)CC(=O)Nc1ccccc1-c1ccccc1	EP2 mod 70.7 | EP2 confirm active
CC(C(=O)N1CCOCC1)N(c1ccc(Cl)cc1)S(C)(=O)=O (stereo unspecified)	none (no result: FXIIa inh 1536, FXIa inh 1536, thrombin 1536, hK5 inh)
Cc1ccc(-c2nnc(N3CCC(C)CC3)c3ccccc23)cc1	EP2 mod 74 | EP2 confirm inactive
Cc1ccc(CCC(=O)N2CCCC2c2nc3ccccc3[nH]2)o1 (stereo unspecified)	none (no result: FXIIa inh 1536, FXIa inh 1536, PGE2 EP2 inh, thrombin 1536, hK5 inh)
c1nc(Nc2ccc(N3CCOCC3)cc2)c2ccsc2n1	none

Assay outcomes from PubChem BioAssay.
